Assay results: ChEMBL document CHEMBL4346668, “Novel multitarget inhibitors with antiangiogenic and immunomodulator properties” (Eur J Med Chem, 2019)
pIC50: −log10 of the molar value.

What was measured:
A549 [1] = test: Induction of apoptosis in human A549 cells assessed as apoptotic cells at 100 uM incubated for 24 hrs by FITC-Annexin V staining based flow cytometric analysis (reference value: 20%); assay type: functional
A549 [2] = test: Antiproliferative activity against human A549 cells incubated for 2 days by MTT assay; assay type: functional, cell-based; conditions: A549, 48 h
Summary of the method: (§1)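 MTT assay. Cells seeded at 3 × 10³/well (HeLa, A549, HMEC-1, HEK-293) or 5 × 10³/well (HT-29, MCF-7) in their growth media with serial compound dilutions from 10 mM DMSO stocks. Incubated 2 days at 37 °C, 5% CO₂, then MTT added for 3 h and formazan dissolved in DMSO. A540 read and viability expressed versus untreated cells. IC₅₀ determined graphically; three independent experiments.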

HT-29 [3] = test: Antiproliferative activity against human HT-29 cells incubated for 2 days by MTT assay; assay type: functional, cell-based; conditions: HT-29, 48 h; summary of the method: as §1
HeLa = test: Antiproliferative activity against human HeLa cells incubated for 2 days by MTT assay; assay type: functional, cell-based; conditions: 48 h; summary of the method: as §1
MCF7 = test: Antiproliferative activity against human MCF7 cells incubated for 2 days by MTT assay; assay type: functional, cell-based; conditions: MCF7, 48 h; summary of the method: as §1
HMEC-1 [4] = test: Antiangiogenic activity against HMEC1 cells assessed as inhibition of tube formation incubated for 20 hrs by matrigel based tube formation assay; assay type: functional, Homo sapiens
Summary of the method: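 HMEC-1 cells in EGM-2MV medium seeded at 2 x 10⁴ cells/well on Matrigel (10 mg/mL, gelled 30 min at 37°C) and attached for 30 min. Compounds were added at different concentrations and tube formation was assessed after 20 h at 37°C. The minimum concentration at which inhibition began was reported. Data representative of three experiments.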

HMEC-1 [5] = test: Antiproliferative activity against HMEC1 cells incubated for 2 days by MTT assay; assay type: cell-based; conditions: Homo sapiens, HMEC-1, 48 h; summary of the method: as §1
HEK293 = test: Antiproliferative activity against HEK293 cells incubated for 2 days by MTT assay; assay type: cell-based; conditions: Homo sapiens, HEK293, 48 h; summary of the method: as §1
[6] = molecular target: Vascular endothelial growth factor receptor 2 (Homo sapiens) (UniProt P35968)
[7] = molecular target: Programmed cell death 1 ligand 1 (Homo sapiens) (UniProt Q9NZQ7); test: Binding affinity to PDL1 (unknown origin) assessed as change in melting temperature at 100 uM by fluorescence based real time RT-PCR analysis
HMEC-1 [8] = test: Effect on VEGFR2 in HMEC1 cells assessed as membrane VEGFR2 level at 100 uM incubated for 24 hrs by flow cytometric analysis relative to control; assay type: functional, Homo sapiens
Summary of the method: (§2)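 HMEC-1 cells exposed 24 h to compound at 100 µM. Membrane VEGFR-2 measured on fixed cells stained with Alexa Fluor 647 anti-CD309; total VEGFR-2 measured after Triton X-100 permeabilization before fixation. Read by flow cytometry as % of DMSO control.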

HMEC-1 [9] = test: Effect on VEGFR2 in HMEC1 cells assessed as total VEGFR2 level at 100 uM incubated for 24 hrs by flow cytometric analysis relative to control; assay type: functional, Homo sapiens; summary of the method: as §2
A549 [10] = test: Immunomodulatory activity in human A549 cells assessed as reduction in PD-L1 expression level at 100 uM incubated for 24 hrs by ELISA relative to control; assay type: functional; set-up: scale not given: the % may be the effect or the level left
Summary of the method: (§3)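 A549 cells (3·10⁵/well) treated 24 h with compound; final concentration 100 µM for some compounds and 15 µM for others per table footnote. Lysates protein-normalized by Bradford, and PD-L1 and c-Myc quantified by commercial ELISA kits as % of DMSO-treated cells. Mean ± SD of three experiments.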

A549 [11] = test: Effect on VEGFR2 in human A549 cells assessed as total VEGFR2 level at 10 uM incubated for 24 hrs by flow cytometric analysis relative to control; assay type: functional
A549 [12] = test: Effect on VEGFR2 in human A549 cells assessed as membrane VEGFR2 level at 10 uM incubated for 24 hrs by flow cytometric analysis relative to control; assay type: functional
Summary of the method: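 A549 cells incubated 24 h with compound at 10 µM. Membrane VEGFR-2 (fixed cells) and total VEGFR-2 (permeabilized or lysate) stained with Alexa Fluor 647 anti-CD309 and quantified by flow cytometry relative to DMSO control; mean ± SD of three experiments.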

A549 [13] = test: Immunomodulatory activity in human A549 cells assessed as reduction in c-Myc expression level at 100 uM incubated for 24 hrs by ELISA relative to control; assay type: functional; set-up: scale not given: the % may be the effect or the level left; summary of the method: as §3
HT-29 [14] = test: Antiproliferative activity against human HT-29 cells at 200 uM incubated for 24 hrs in presence of Jurkat T cells by trypan blue staining based Neubauer chamber method relative to control; assay type: functional
Summary of the method: (§4)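 Co-culture of 5 × 10⁴ tumor cells/well with 2 × 10⁵ PD-1-expressing Jurkat T cells in 1.5 mL, treated 24 h with compound at 200 µM. Supernatant discarded; tumor cells trypsinized, stained with trypan blue and living cells counted in a Neubauer chamber. Proliferation inhibition (%) attributable to Jurkat presence reported; representative of three experiments.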

A549 [15] = test: Antiproliferative activity against human A549 cells at 200 uM incubated for 24 hrs in presence of Jurkat T cells by trypan blue staining based Neubauer chamber method relative to control; assay type: functional; summary of the method: as §4
HMEC-1 [16] = test: Effect on VEGFR2 in HMEC1 cells assessed as membrane VEGFR2 level at 10 uM incubated for 24 hrs by flow cytometric analysis relative to control; assay type: functional, Homo sapiens
Summary of the method: (§5)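 HMEC-1 cells exposed 24 h to compound. Membrane VEGFR-2 measured on fixed cells stained with Alexa Fluor 647 anti-CD309; total VEGFR-2 measured on lysates or permeabilized cells. Read by flow cytometry as % of DMSO control; mean ± SD of three experiments.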

HMEC-1 [17] = test: Effect on VEGFR2 in HMEC1 cells assessed as total VEGFR2 level at 10 uM incubated for 24 hrs by flow cytometric analysis relative to control; assay type: functional, Homo sapiens; summary of the method: as §5
A549 [18] = test: Effect on VEGFR2 in human A549 cells assessed as total VEGFR2 level at 100 uM incubated for 24 hrs by flow cytometric analysis relative to control; assay type: functional
A549 [19] = test: Effect on VEGFR2 in human A549 cells assessed as membrane VEGFR2 level at 100 uM incubated for 24 hrs by flow cytometric analysis relative to control; assay type: functional
Summary of the method: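 A549 cells exposed 24 h to compound at 100 µM. Membrane VEGFR-2 stained on fixed cells with Alexa Fluor 647 anti-VEGFR-2; Triton X-100 permeabilization before fixation used for total VEGFR-2. Flow cytometry, % of DMSO control; mean ± SD of three experiments.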

Sequence of Programmed cell death 1 ligand 1 (Homo sapiens) (Q9NZQ7 whole entry): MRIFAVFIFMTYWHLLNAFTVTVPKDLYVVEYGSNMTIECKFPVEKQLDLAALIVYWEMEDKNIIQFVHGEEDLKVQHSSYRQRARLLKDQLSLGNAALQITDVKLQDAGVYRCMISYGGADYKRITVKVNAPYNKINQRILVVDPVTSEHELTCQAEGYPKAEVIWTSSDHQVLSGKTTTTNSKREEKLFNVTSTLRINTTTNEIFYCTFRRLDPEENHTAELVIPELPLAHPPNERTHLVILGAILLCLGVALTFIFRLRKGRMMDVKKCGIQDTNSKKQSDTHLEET
Sequence of Vascular endothelial growth factor receptor 2 (Homo sapiens) (P35968 whole entry): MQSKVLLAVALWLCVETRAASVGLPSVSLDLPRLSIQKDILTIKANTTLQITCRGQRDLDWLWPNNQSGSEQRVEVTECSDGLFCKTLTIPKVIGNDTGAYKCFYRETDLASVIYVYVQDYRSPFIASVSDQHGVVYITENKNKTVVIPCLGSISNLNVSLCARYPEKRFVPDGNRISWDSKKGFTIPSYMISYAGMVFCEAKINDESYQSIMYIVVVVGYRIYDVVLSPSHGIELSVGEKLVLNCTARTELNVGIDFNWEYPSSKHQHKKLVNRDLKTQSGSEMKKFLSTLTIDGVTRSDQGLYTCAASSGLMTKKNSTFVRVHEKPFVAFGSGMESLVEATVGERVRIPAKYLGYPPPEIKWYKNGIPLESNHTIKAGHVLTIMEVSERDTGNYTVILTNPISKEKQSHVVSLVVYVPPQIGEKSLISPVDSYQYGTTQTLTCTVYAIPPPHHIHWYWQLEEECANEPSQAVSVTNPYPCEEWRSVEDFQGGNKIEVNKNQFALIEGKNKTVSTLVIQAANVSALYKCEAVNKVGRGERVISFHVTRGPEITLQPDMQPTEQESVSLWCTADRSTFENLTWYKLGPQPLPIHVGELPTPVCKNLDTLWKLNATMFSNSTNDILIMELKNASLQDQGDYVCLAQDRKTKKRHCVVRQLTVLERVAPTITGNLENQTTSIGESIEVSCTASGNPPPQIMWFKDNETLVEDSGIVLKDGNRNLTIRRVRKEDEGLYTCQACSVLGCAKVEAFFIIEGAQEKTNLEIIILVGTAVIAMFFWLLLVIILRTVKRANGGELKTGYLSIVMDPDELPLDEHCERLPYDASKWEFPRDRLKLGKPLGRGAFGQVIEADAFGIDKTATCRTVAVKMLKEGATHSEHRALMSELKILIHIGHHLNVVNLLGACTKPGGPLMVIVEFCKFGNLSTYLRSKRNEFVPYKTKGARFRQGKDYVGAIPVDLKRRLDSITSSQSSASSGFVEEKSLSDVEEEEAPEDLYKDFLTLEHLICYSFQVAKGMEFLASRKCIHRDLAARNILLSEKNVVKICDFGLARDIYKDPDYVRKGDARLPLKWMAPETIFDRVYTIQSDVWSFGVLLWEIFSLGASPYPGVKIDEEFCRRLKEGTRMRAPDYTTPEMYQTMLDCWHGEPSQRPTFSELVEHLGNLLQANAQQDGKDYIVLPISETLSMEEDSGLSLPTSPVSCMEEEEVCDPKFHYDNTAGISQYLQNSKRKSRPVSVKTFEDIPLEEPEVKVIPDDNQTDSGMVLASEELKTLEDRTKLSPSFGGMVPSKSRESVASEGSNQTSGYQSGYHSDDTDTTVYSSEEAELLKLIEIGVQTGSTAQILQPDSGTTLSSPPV

Structure (SMILES) | pIC50 (A549 [2]) | pIC50 (HT-29 [3]) | pIC50 (HeLa) | pIC50 (MCF7) | ΔTm [6] [°C] | Activity (A549 [1]) [%] | MAC (HMEC-1 [4]) [µM] | pIC50 (HMEC-1 [5]) | pIC50 (HEK293) | ΔTm [7] [°C] | Activity (HMEC-1 [8]) [%] | Activity (HMEC-1 [9]) [%] | Activity (A549 [10]) [%] | Activity (A549 [11]) [%] | Activity (A549 [12]) [%] | Activity (A549 [13]) [%] | other results
CCN(CC)CCNC(=O)c1c(C)[nH]c(/C=C2\C(=O)Nc3ccc(F)cc32)c1C [SUNITINIB] | 4.96 | 5.42 | 5.11 | 7.10 | – | 56 | 3 | 5.15 | 5.30 | – | – | – | – | – | – | – | –
COc1ccc(Cc2cn(CCNC(=O)Nc3ccccc3C)nn2)cc1 | < 3.70 | < 3.70 | < 3.70 | < 3.70 | 9.98 | – | 200 | < 3.70 | < 3.70 | 2.18 | 79 | 100 | 82 | – | – | – | –
COc1ccc(/C=C\c2cccc(NC(=O)Nc3ccccc3Cl)c2)cc1 | 4.68 | 4.92 | 4.66 | 4.72 | – | 61 | 10 | 4.48 | 5.19 | – | – | – | 83 | 177 | 114 | – | –
COc1ccc(/C=C\c2cccc(NC(=O)Nc3ccc(Cl)cc3)c2)cc1 | 4.54 | 4.48 | 5.10 | 4.77 | – | 69 | 1 | 4.48 | 4.70 | – | – | – | 75 | 100 | 118 | – | –
COc1ccc(/C=C/c2cccc(NC(=O)Nc3ccccc3Cl)c2)cc1 | 4.21 | 4.33 | < 4.00 | < 4.00 | 10.2 | 42 | 10 | < 4.00 | 4.24 | 5.09 | – | – | 74 | 42 | 109 | – | Activity (HMEC-1 [16]): 76%; Activity (HMEC-1 [17]): 121%
COc1ccc(CCc2cccc(NC(=O)Nc3ccccc3Cl)c2)cc1 | 4.62 | 4.70 | 4.16 | < 4.00 | 16.2 | 76 | 1 | 4.32 | 4.05 | 2.25 | – | – | 61 | 100 | 100 | 63 | –
COc1ccc(CCc2cccc(NC(=O)Nc3cccc(Cl)c3)c2)cc1 | < 3.70 | 4.85 | 4.78 | 5.09 | 4.1 | 95 | 10 | 4.30 | 5.28 | 5.2 | – | – | 51 | 98 | 97 | 51 | –
COc1ccc(Cc2cn(CCNC(=O)Nc3cccc(Cl)c3)nn2)cc1 | < 3.70 | < 3.70 | < 3.70 | < 3.70 | 7.34 | – | 50 | < 3.70 | < 3.70 | 1.89 | 74 | 81 | 70 | – | – | 60 | Activity (A549 [18]): 86%; Activity (HT-29 [14]): 76%; Activity (A549 [15]): 49%; Activity (A549 [19]): 95%
COc1ccc(/C=C\c2cccc(NC(=O)Nc3cccc(Cl)c3)c2)cc1 | 4.42 | 4.70 | 4.98 | 4.43 | – | 17 | 10 | 4.48 | 5.30 | – | – | – | 92 | 186 | 102 | – | –
COc1ccc(CCc2cccc(NC(=O)Nc3ccc(Cl)cc3)c2)cc1 | < 3.70 | 5.82 | 4.68 | 4.82 | 10.2 | 65 | 100 | < 3.70 | 5.74 | 2.27 | – | – | 38 | 96 | 97 | 44 | Activity (A549 [15]): 16%

Now from value to molecule, other results behind:

pIC50 (A549 [2]) | pIC50 (HT-29 [3]) | pIC50 (HeLa) | pIC50 (MCF7) | ΔTm [6] [°C] | Structure (SMILES) | Activity (A549 [1]) [%] | MAC (HMEC-1 [4]) [µM] | pIC50 (HMEC-1 [5]) | pIC50 (HEK293) | ΔTm [7] [°C] | Activity (HMEC-1 [8]) [%] | Activity (HMEC-1 [9]) [%] | Activity (A549 [10]) [%] | Activity (A549 [11]) [%] | Activity (A549 [12]) [%] | Activity (A549 [13]) [%] | other results
< 3.70 | < 3.70 | < 3.70 | < 3.70 | 5.21 | COc1ccc(Cc2cn(CCNC(=O)Nc3cccc(C)c3)nn2)cc1 | – | – | < 3.70 | < 3.70 | 2.55 | 76 | 91 | 90 | – | – | – | –
< 3.70 | < 3.70 | < 3.70 | < 3.70 | 3.68 | COc1ccc(Cc2cn(CCNC(=O)Nc3ccc(C)cc3)nn2)cc1 | – | – | < 3.70 | < 3.70 | 3.09 | 97 | 90 | 66 | – | – | 70 | Activity (HT-29 [14]): 22%; Activity (A549 [15]): 6%
< 3.70 | < 3.70 | < 3.70 | < 3.70 | 5.09 | COc1ccc(Cc2cn(CCNC(=O)Nc3ccc(Cl)cc3)nn2)cc1 | – | 400 | < 3.70 | < 3.70 | 1.93 | 90 | 102 | 69 | – | – | 73 | Activity (HT-29 [14]): 84%; Activity (A549 [15]): 16%
< 3.70 | < 3.70 | < 3.70 | < 3.70 | 10.5 | COc1ccc(Cc2cn(CCNC(=O)Nc3ccccc3)nn2)cc1 | – | – | < 3.70 | < 3.70 | 2.1 | 97 | 105 | 83 | – | – | – | –
< 3.70 | < 3.70 | < 3.70 | < 3.70 | 2.61 | COc1ccc(Cc2cn(CCNC(=O)Nc3ccc(Br)cc3)nn2)cc1 | – | – | < 3.70 | < 3.70 | 8.74 | 40 | 55 | >100 | – | – | – | Activity (A549 [18]): 61%; Activity (A549 [19]): 70%
< 3.70 | < 3.70 | < 3.70 | < 3.70 | 7.34 | COc1ccc(Cc2cn(CCNC(=O)Nc3cccc(Br)c3)nn2)cc1 | – | – | < 3.70 | < 3.70 | 0.79 | 79 | 78 | 80 | – | – | – | Activity (A549 [18]): 80%; Activity (A549 [19]): 98%
